Test results published in ChEMBL document CHEMBL3525938, “Whole-body physiologically based pharmacokinetic model for nutlin-3a in mice after intravenous and oral administration” (Drug Metab Dispos, 2011).

Experiments:
[1] = Fraction unbound in C57BL/6 mouse plasma at 300 uM up to 24 hrs by equilibrium dialysis method; format: ADME, cell-free
Procedure, shortened: (§1)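 Equilibrium dialysis used male C57BL/6 plasma spiked with the drug against PBS across a 5-kDa membrane. The plate was rotated at 37°C under humidified 5% CO2 for 24 h, in triplicate. The plasma side was taken as bound and the PBS side as free, both measured by LC-MS/MS. Fraction unbound was calculated relative to total plasma concentration.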

Lung [2] = assay: Drug uptake in C57BL/6 mouse lung at 50 to 200 mg/kg, po as single dose measured at 2 hrs; format: ADME, organism-based; parameters: dose 50-200 mg/kg, route oral; conditions: in vivo
Brain [3] = assay: Drug uptake in C57BL/6 mouse brain at 10 mg/kg, iv as single dose measured at 24 hrs; format: ADME, organism-based; parameters: dose 10 mg/kg, route intravenous; conditions: in vivo
Procedure, shortened: (§2)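 Adult C57BL/6 mice received a single bolus of 10 mg/kg by tail-vein iv injection or 100 or 200 mg/kg by oral gavage, with n = 5 per group and vehicle controls. Samples were taken at 0.5–48 h. Blood came by cardiac puncture under isoflurane, and tissues were dissected at the same time and frozen at −80°C. Tissues were homogenized in 5 mM ammonium formate, pH 7, and assayed by LC-ESI-MS/MS against matrix-matched standards.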

[4] = Drug uptake in C57BL/6 mouse adrenal gland at 50 to 200 mg/kg, po as single dose measured at 2 hrs; format: ADME, organism-based; parameters: dose 50-200 mg/kg, route oral; conditions: in vivo
Liver [5] = assay: Drug uptake in C57BL/6 mouse liver at 10 mg/kg, iv as single dose measured at 24 hrs; format: ADME, organism-based; parameters: dose 10 mg/kg, route intravenous; conditions: in vivo; procedure, shortened: as §2
Spleen [6] = assay: Drug uptake in C57BL/6 mouse spleen at 10 mg/kg, iv as single dose measured at 24 hrs; format: ADME, organism-based; parameters: dose 10 mg/kg, route intravenous; conditions: in vivo; procedure, shortened: as §2
Intestine [7] = assay: Drug uptake in C57BL/6 mouse intestine at 50 to 200 mg/kg, po as single dose measured at 2 hrs; format: ADME, organism-based; parameters: dose 50-200 mg/kg, route oral; conditions: in vivo
Intestine [8] = assay: Drug uptake in C57BL/6 mouse intestine at 10 mg/kg, iv as single dose measured at 24 hrs; format: ADME, organism-based; parameters: dose 10 mg/kg, route intravenous; conditions: in vivo
Plasma [9] = assay: Drug uptake in C57BL/6 mouse plasma at 50 to 200 mg/kg, po as single dose measured at 2 hrs; format: ADME, organism-based; parameters: dose 50-200 mg/kg, route oral; conditions: in vivo
Procedure, shortened: (§3)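 Plasma came from two studies in C57BL/6 mice. Study 1: single iv dose of 10 mg/kg or oral dose of 100 or 200 mg/kg, n = 5, blood by cardiac puncture at 0.5–48 h. Study 2 (males): iv 10 or 20 mg/kg, oral 50 or 100 mg/kg, serial plasma to 24 h (iv) or 16 h (oral). Plasma was separated at 12,000g for 5 min at 4°C and measured by LC-ESI-MS/MS.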

[10] = Ratio of drug level in blood to plasma in C57BL/6 mouse after 30 mins; format: ADME; conditions: blood and plasma
Procedure, shortened: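 Pooled heparinized whole blood from male C57BL/6 mice was spiked at 0.1, 1, 10 and 100 μM final, in triplicate, and incubated at 37°C for 30 min with mixing every 5 min. Whole blood was sampled, and plasma was obtained by centrifugation. Both were measured by LC-MS/MS, and the ratio was calculated from the whole-blood and plasma concentrations.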

Plasma [11] = assay: Drug uptake in C57BL/6 mouse plasma at 10 mg/kg, iv as single dose measured at 24 hrs; format: ADME, organism-based; parameters: dose 10 mg/kg, route intravenous; conditions: in vivo; procedure, shortened: as §3
[12] = Drug uptake in C57BL/6 mouse adipose tissue at 10 mg/kg, iv as single dose measured at 24 hrs; format: ADME, organism-based; parameters: dose 10 mg/kg, route intravenous; conditions: in vivo
Brain [13] = assay: Drug uptake in C57BL/6 mouse brain at 50 to 200 mg/kg, po as single dose measured at 2 hrs; format: ADME, organism-based; parameters: dose 50-200 mg/kg, route oral; conditions: in vivo; procedure, shortened: as §2
[14] = Drug uptake in C57BL/6 mouse adipose tissue at 50 to 200 mg/kg, po as single dose measured at 2 hrs; format: ADME, organism-based; parameters: dose 50-200 mg/kg, route oral; conditions: in vivo
[15] = Drug uptake in C57BL/6 mouse vitreous humor at 50 to 200 mg/kg, po as single dose measured at 2 hrs; format: ADME, organism-based; parameters: dose 50-200 mg/kg, route oral; conditions: in vivo
Lung [16] = assay: Drug uptake in C57BL/6 mouse lung at 10 mg/kg, iv as single dose measured at 24 hrs; format: ADME, organism-based; parameters: dose 10 mg/kg, route intravenous; conditions: in vivo
[17] = Drug uptake in C57BL/6 mouse retina at 10 mg/kg, iv as single dose measured at 24 hrs; format: ADME, organism-based; parameters: dose 10 mg/kg, route intravenous; conditions: in vivo; procedure, shortened: as §2
[18] = Drug uptake in C57BL/6 mouse adrenal gland at 10 mg/kg, iv as single dose measured at 24 hrs; format: ADME, organism-based; parameters: dose 10 mg/kg, route intravenous; conditions: in vivo
Liver [19] = assay: Drug uptake in C57BL/6 mouse liver at 50 to 200 mg/kg, po as single dose measured at 2 hrs; format: ADME, organism-based; parameters: dose 50-200 mg/kg, route oral; conditions: in vivo; procedure, shortened: as §2
[20] = Drug uptake in C57BL/6 mouse vitreous humor at 10 mg/kg, iv as single dose measured at 24 hrs; format: ADME, organism-based; parameters: dose 10 mg/kg, route intravenous; conditions: in vivo; procedure, shortened: as §2
Bone marrow [21] = assay: Drug uptake in C57BL/6 mouse bone marrow at 10 mg/kg, iv as single dose measured at 24 hrs; format: ADME, organism-based; parameters: dose 10 mg/kg, route intravenous; conditions: in vivo; procedure, shortened: as §2
Bone marrow [22] = assay: Drug uptake in C57BL/6 mouse bone marrow at 50 to 200 mg/kg, po as single dose measured at 2 hrs; format: ADME, organism-based; parameters: dose 50-200 mg/kg, route oral; conditions: in vivo; procedure, shortened: as §2
[23] = Cytotoxicity against doxorubicin-resistant human UKF-NB-3 cells after 96 hrs by MTT assay; format: functional, cell-based; conditions: UKF-NB-3, 96 h
[24] = Drug uptake in C57BL/6 mouse retina at 50 to 200 mg/kg, po as single dose measured at 2 hrs; format: ADME, organism-based; parameters: dose 50-200 mg/kg, route oral; conditions: in vivo
Spleen [25] = assay: Drug uptake in C57BL/6 mouse spleen at 50 to 200 mg/kg, po as single dose measured at 2 hrs; format: ADME, organism-based; parameters: dose 50-200 mg/kg, route oral; conditions: in vivo; procedure, shortened: as §2
Muscle tissue [26] = assay: Drug uptake in C57BL/6 mouse muscle at 10 mg/kg, iv as single dose measured at 24 hrs; format: ADME, organism-based; parameters: dose 10 mg/kg, route intravenous; conditions: in vivo
[27] = Fraction unbound in C57BL/6 mouse plasma at 0.1 uM up to 24 hrs by equilibrium dialysis method; format: ADME, cell-free; procedure, shortened: as §1
Muscle tissue [28] = assay: Drug uptake in C57BL/6 mouse muscle at 50 to 200 mg/kg, po as single dose measured at 2 hrs; format: ADME, organism-based; parameters: dose 50-200 mg/kg, route oral; conditions: in vivo

In the case of `COc1ccc(C2=N[C@@H](c3ccc(Cl)cc3)[C@@H](c3ccc(Cl)cc3)N2C(=O)N2CCNC(=O)C2)c(OC(C)C)c1` [NUTLIN-3], the fraction unbound at 24 h, 300 µM [1] is reported as 0.118, the Drug uptake (Lung [2]) is reported as “Active” and the Drug uptake (Brain [3]) is reported as “Not Active”. The Drug uptake [4] was “Active”, the Drug uptake (Liver [5]) was “Not Active” and the Drug uptake (Spleen [6]) was “Not Active”. For the same compound, the Drug uptake (Intestine [7]) was “Active”, the Drug uptake (Intestine [8]) was “Not Active” and the Drug uptake (Plasma [9]) was “Active”. For the same compound, the blood plasma ratio at 0.5 h [10] was 0.7, the Drug uptake (Plasma [11]) was “Not Active” and the Drug uptake [12] was “Not Active”. The Drug uptake (Brain [13]) was “Not Active”, the Drug uptake [14] was “Active” and the Drug uptake [15] was “Not Active”. The Drug uptake (Lung [16]) was “Not Active”, the Drug uptake [17] was “Not Active” and the Drug uptake [18] was “Not Active”. The Drug uptake (Liver [19]) was “Active”, the Drug uptake [20] was “Not Active” and the Drug uptake (Bone marrow [21]) was “Not Active”. The Drug uptake (Bone marrow [22]) was “Not Active”, the IC50 [23] was 5.56 µM and the Drug uptake [24] was “Active”. The Drug uptake (Spleen [25]) was “Active”, the Drug uptake (Muscle tissue [26]) was “Not Active” and the fraction unbound at 24 h, 0.1 µM [27] was 0.007. The Drug uptake (Muscle tissue [28]) was “Active”.
